This is an account of results in ChEMBL document CHEMBL1146047, “Novel pyrazolopyrimidopyridazinones with potent and selective phosphodiesterase 5 (PDE5) inhibitory activity as potential agents for treatment of erectile dysfunction” (J Med Chem, 2006).

A word on the inhibition: it is the percentage by which the read-out fell short of the control. Low values mean a weak effect, high ones a strong effect. For orientation: IC50 means the concentration that inhibits the measured activity by half. Read a high IC50 as a need for much substance.

Structures are written as SMILES.

The test system of assay [1] is Phosphodiesterase 6 (Bos taurus). The assay can be described thus: Inhibition of PDE6 at 2 uM.
Assay [2] concerns the target Phosphodiesterase 6 (Bos taurus). Nature of the assay: Inhibition of PDE6.
Assay [3] deals with T1, cGMP-specific 3',5'-cyclic phosphodiesterase (Homo sapiens, UniProt O76074). The assay can be described thus: Inhibition of PDE5.
The target of assay [4] is T1, cGMP-specific 3',5'-cyclic phosphodiesterase. Nature of the assay: Inhibition of PDE5 at 2 uM. In outline: (§1)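 PDE5 enzyme preparation was stored frozen at -80 °C with 1 g/L bovine serum albumin until use. […] Activity is reported as percent inhibition at the single test concentration indicated.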
The species named for a further assay is Homo sapiens. Nature of the assay: Selectivity for PDE5 over PDE6.
Assay [5] deals with T1, cGMP-specific 3',5'-cyclic phosphodiesterase. The assay can be described thus: Inhibition of PDE5 at 0.2 uM. In outline: as §1
Assay [6] concerns Phosphodiesterase 6 (Bos taurus). The assay can be described thus: Inhibition of PDE6 at 0.2 uM.

For `Cc1nn(Cc2ccccc2)c(=O)c2nc(C)n3nc(-c4ccccc4)cc3c12`, the inhibition in assay [1] was found to be 25%.

In the case of `Cc1nn(Cc2ccccc2)c(=O)c2nc(C)n3nc(-c4ccoc4)cc3c12`, the IC50 in assay [2] worked out at 330 nM; in assay [3] it was 50 nM.

The compound `COC(=O)CCc1nc2c(=O)n(Cc3ccccc3)nc(C)c2c2cc(-c3ccccc3)nn12` showed an inhibition in assay [1] of 16.9%. In addition, 79 nM corresponded to half-maximal inhibition in assay [3] (IC50).

For `Cc1nn(C(C)C)c(=O)c2nc(C)n3nc(-c4ccccc4)cc3c12`, the inhibition in assay [1] is 1.2%; in assay [4], 44.7%.

Regarding `Cc1nn(Cc2ccc3c(c2)OCO3)c(=O)c2nc(C)n3nc(-c4ccccc4)cc3c12`, the inhibition in assay [1] was 7%. Also, in assay [3], the IC50 was determined as 390 nM.

Turning to `CCCc1nc2c(=O)n(Cc3ccccc3)nc(C)c2c2cc(-c3ccccc3)nn12`, the figures for the 50% inhibitory concentration (IC50) in assay [2] and in assay [3] were 610 nM and 40 nM, respectively. In addition, the Selectivity ratio in the assay listed under Homo sapiens was determined as 15.

The compound `CC(=O)CCc1nc2c(=O)n(Cc3ccccc3)nc(C)c2c2cc(-c3ccccc3)nn12` gave an inhibition in assay [1] of 22.8%. Besides, in the assay filed under Homo sapiens, the Selectivity ratio is > 240. The compound also came in with a 50% inhibitory concentration (IC50) in assay [3] of 8.3 nM.

Take `Cc1nn(CC(=O)O)c(=O)c2nc(C)n3nc(-c4ccccc4)cc3c12`: the inhibition in assay [5] was determined as 7.6%; in assay [6] it was 11.2%.

Turning to `CCc1nn(Cc2ccccc2)c(=O)c2nc(C)n3nc(-c4ccccc4)cc3c12`, the inhibition in assay [1] was 21.8%. For the same compound, in assay [3], half-maximal inhibition (IC50) was put at 220 nM.

Take `CCOCc1nn(Cc2ccccc2)c(=O)c2nc(C)n3nc(-c4ccccc4)cc3c12`: the results for the IC50 in assay [2] and in assay [3] were 330 nM and 71 nM, respectively.

For `Cc1nn(Cc2ccncc2)c(=O)c2nc(C)n3nc(-c4ccccc4)cc3c12`, the inhibition in assay [1] came out at 39.4%. In assay [3], half-maximal inhibition (IC50) required 240 nM.

As for `Cc1nc2c(=O)n(Cc3ccccc3)nc(C3CCCC3)c2c2cc(-c3ccccc3)nn12`, the inhibition in assay [1] was found to be 12.3%; in assay [4], 14.3%.

As to `COC(=O)CCCCc1nc2c(=O)n(Cc3ccccc3)nc(C)c2c2cc(-c3ccccc3)nn12`, in assay [1], the inhibition turned out to be 1.1%. In assay [3], the concentration for half-maximal inhibition (IC50) was 95 nM.

`Cc1nnc(NCc2ccccc2)c2nc(C)n3nc(-c4ccccc4)cc3c12` showed an inhibition in assay [4] of 52.4%.

`COc1cccc(Cn2nc(C)c3c(nc(C)n4nc(-c5ccccc5)cc34)c2=O)c1`: the inhibition in assay [1] was found to be 3.8%. Also, the Selectivity ratio in the assay listed under Homo sapiens was > 20. For the same compound, in assay [3], the half-maximal inhibitory concentration (IC50) stood at 100 nM.

Turning to `Cc1nc2c(=O)n(Cc3ccccc3)nc(CN3CCN(C)CC3)c2c2cc(-c3ccccc3)nn12`, the inhibition in assay [5] amounted to 23%; in assay [6] it was 30%.

In assay [1], `Cc1nc2c(=O)n(Cc3ccccc3)nc(C(C)C)c2c2cc(-c3ccccc3)nn12` had an inhibition of 59.8%. The IC50 in assay [3] was determined as 100 nM.

As for `CCCCn1nc(C)c2c(nc(C)n3nc(-c4ccccc4)cc23)c1=O`, the results for the inhibition in assay [1] and in assay [4] were 32.5% and 54.6%, respectively.

Regarding `Cc1nn(Cc2ccccc2)c(=O)c2nc(C)n3nc(-c4ccc(S(C)(=O)=O)cc4)cc3c12`, the inhibition came out at 2.8% in assay [1] and 3.8% in assay [4].

With `Cc1nn(Cc2ccccc2)c(=O)c2nc(C)n3nc(-c4ccsc4)cc3c12`, the concentration for half-maximal inhibition (IC50) was found to be 2200 nM in assay [2] and 140 nM in assay [3]. In addition, the Selectivity ratio in the assay listed under Homo sapiens worked out at 16.

As to `CCn1nc(C)c2c(nc(C)n3nc(-c4ccccc4)cc23)c1=O`, the inhibition was determined as 49.3% in assay [4] and 53.4% in assay [6].

Regarding `Cc1nn(Cc2ccccc2)c(=O)c2nc(C)n3nc(-c4cccnc4)cc3c12`, the half-inhibitory concentration (IC50) amounted to 280 nM in assay [2] and 470 nM in assay [3].

In the case of `Cc1nn(Cc2ccccc2)c(=O)c2nc(C)n3nc(-c4ccc(F)cc4)cc3c12`, the results for the inhibition in assay [1] and in assay [4] were 4.5% and 38.8%, respectively.

For `CCCn1nc(C)c2c(nc(C)n3nc(-c4ccccc4)cc23)c1=O`, the values for the inhibition in assay [1] and in assay [4] were 6.9% and 44.9%, respectively.

On to `C#CCn1nc(C)c2c(nc(C)n3nc(-c4ccccc4)cc23)c1=O`, for which the inhibition in assay [5] came to 19.7%; in assay [6] it was 0.3%.

Consider `Cc1nn(Cc2ccccc2)c(=O)c2nc(C)n3nc(-c4ccc(Cl)cc4)cc3c12`, for which the results for the IC50 in assay [2] and in assay [3] were 4700 nM and 370 nM, respectively.

Turning to `Cc1nnc(NCc2ccc3c(c2)OCO3)c2nc(C)n3nc(-c4ccccc4)cc3c12`, in assay [4], the inhibition came out at 56.8%.

Consider `Cc1nn(CCC2CCNCC2)c(=O)c2nc(C)n3nc(-c4ccccc4)cc3c12`, for which the inhibition came out at 26.6% in assay [1] and 67.7% in assay [4].

For the compound `Cc1nn(Cc2ccccc2)c(=O)c2ncn3nc(-c4ccccc4)cc3c12`, the IC50 in assay [2] worked out at 860 nM; in assay [3] it was 180 nM.
